Measured values reported in ChEMBL document CHEMBL2086391, “Structure based molecular design, synthesis and biological evaluation of α-pyrone analogs as anti-HSV agent” (Bioorg Med Chem Lett, 2012).
≈ marks a conversion by molar mass, not a printed value. Calls of active or inactive are those of the source. No cut-off for these calls is given here.

Legend:
[1] = Selectivity index, ratio of CC50 for african green monkey Vero cells to EC50 for HSV-1F ATCC 733; assay type: toxicity, cell-based; details: read-out: Ratio CC50/EC50
Method in brief: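 SI computed as CC50/EC50. CC50 from the 2-day MTT viability assay on Vero cells; EC50 from the 3-day MTT assay of HSV-1 cytopathic effect (MOI 0.5). Both in µg/ml.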

[2] = system: Human alphaherpesvirus 1; assay: Antiviral activity against HSV-1F ATCC 733 infected in african green monkey Vero cells assessed as inhibition of virus yield at 20 ug/ml after 3 days by MTT assay; assay type: functional; details: Human alphaherpesvirus 1, ATCC 733, Vero, 72 h
[3] = system: Human immunodeficiency virus; assay: Antiviral activity against HIV infected in human MT4 cells by MTT assay; assay type: functional, organism-based
[4] = Cytotoxicity against african green monkey Vero cells after 2 days by MTT assay; assay type: cell-based; details: chlorocebus sabaeus
Method in brief: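 Vero cells plated at 1.0 × 10^5 cells/ml and exposed in triplicate to a range of compound concentrations, with 0.1% DMSO as negative control. After 2 days at 37 °C, 5% CO2, MTT added for 4 h. Formazan dissolved in 0.04 N HCl/isopropanol and read at 570 nm (reference 690 nm). % viability taken against media control; CC50 in µg/ml.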

[5] = system: Human alphaherpesvirus 1; assay: Antiviral activity against HSV-1F ATCC 733 infected in african green monkey Vero cells assessed as inhibition of virus induced cytopathic effect after 3 days by MTT assay; assay type: functional, organism-based; details: Human alphaherpesvirus 1, ATCC 733, Vero, 72 h
Method in brief: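 Vero cells seeded at 1.0 × 10^5 cells/ml, held 6 h at 37 °C, 5% CO2, then infected with virus at 0.5 MOI for 1 h. Serial compound concentrations added in triplicate, with 0.1% DMSO and acyclovir controls. MTT read after 3 days at 37 °C. % inhibition taken from test, virus-control and cell-control absorbances. EC50 is 50% inhibition of virus-induced CPE; experiment repeated three times.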

[6] = system: Human herpesvirus 2 strain G; assay: Antiviral activity against HSV-2G ATCC 734 infected in african green monkey Vero cells after 2 to 3 days by plaque reduction assay; assay type: functional, organism-based; details: Human alphaherpesvirus 2, ATCC 734, Vero
Method in brief: (§1)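 Vero cells infected at MOI 0.5 (HSV-1 or HSV-2), with serial compound dilutions in EMEM, held 1–2 h at room temperature. Cells then washed and overlaid with methylcellulose. Plaques stained with crystal violet after 2–3 days. Acyclovir and 0.1% DMSO served as controls. EC50 (50% plaque reduction) interpolated from dose-response curves.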

[7] = system: Human alphaherpesvirus 1; assay: Antiviral activity against HSV-1F ATCC 733 infected in african green monkey Vero cells after 2 to 3 days by plaque reduction assay; assay type: functional, organism-based; details: Human alphaherpesvirus 1, ATCC 733, Vero; method in brief: as §1
[8] = Selectivity index, ratio of CC50 for african green monkey Vero cells to EC50 for HSV-2G ATCC 734 by plaque reduction assay; assay type: toxicity, cell-based; details: read-out: Ratio CC50/EC50
Method in brief: (§2)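 SI derived from the Vero CC50 (MTT) divided by the plaque-reduction EC50 against the named HSV strain (MOI 0.5, methylcellulose overlay, crystal violet count after 2–3 days).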

[9] = Selectivity index, ratio of CC50 for african green monkey Vero cells to EC50 for HSV-1F ATCC 733 by plaque reduction assay; assay type: toxicity, cell-based; details: read-out: Ratio CC50/EC50; method in brief: as §2

EC50 [6] [µg/mL]	EC50 [7] [µg/mL]	Structure (SMILES)	selectivity ratio [1]	inhibition at 20 µg/mL [2] [%]	Activity [3]	CC50 at 48 h [4] [µg/mL]	EC50 [5] [µg/mL]	selectivity ratio [8]	selectivity ratio [9]
		O=C(Nc1ccccc1)c1c(N2CCCC2)cc(-c2ccccc2)oc1=O	3	79	inactive	37.5 (≈ 104 µM)	12.5 (≈ 34.7 µM)		
1.8 (≈ 7.99 µM)		Nc1nc2c(ncn2COCCO)c(=O)[nH]1 [ACYCLOVIR]		94		130 (≈ 577 µM)			
		O=C(NCCO)c1c(N2CCCC2)cc(-c2ccc(F)cc2)oc1=O			inactive				
		Cc1ccc(NC(=O)c2c(N3CCCC3)cc(-c3ccccc3)oc2=O)cc1	2.7	62	inactive	56.5 (≈ 151 µM)	20.9 (≈ 55.8 µM)		
		O=C(Nc1ccc(Br)cc1)c1c(N2CCCC2)cc(-c2ccccc2)oc1=O			inactive				
14.5 (≈ 42.3 µM)	4.1 (≈ 12 µM)	O=C(NCCO)c1c(N2CCCCC2)cc(-c2ccccc2)oc1=O	7.1	89	inactive	52.5 (≈ 153 µM)	7.4 (≈ 21.6 µM)	3.6	12.8
		O=C(Nc1ccc(Cl)cc1)c1c(N2CCCC2)cc(-c2ccccc2)oc1=O			inactive				
		O=C(NCCO)c1c(N2CCCCC2)cc(-c2ccc(F)cc2)oc1=O			inactive				
		O=C(Nc1ccc(F)cc1)c1c(N2CCCC2)cc(-c2ccccc2)oc1=O			inactive				
		O=C(NCCO)c1c(N2CCCC2)cc(-c2ccccc2)oc1=O	3.1	70	inactive	30 (≈ 91.4 µM)	9.7 (≈ 29.5 µM)		
